Measurements from different studies.
Each line is one published result; the experiments were not run side by side.
Target: Casein kinase I isoform epsilon (CSNK1E, Homo sapiens, UniProt P49674)

| Structure (SMILES) | read-out | mode | technique | concentration | quantity | result |
| --- | --- | --- | --- | --- | --- | --- |
| Nc1ncnc2occ(-c3ccc(NC(=O)Nc4cc(C(F)(F)F)ccc4F)cc3)c12 | enzyme activity | inhibitor | – | 20 µM | remaining activity | 0.65% |
| O=c1cc(-c2cccc3c2Sc2ccccc2S3)oc(N2CCOCC2)c1 | enzyme activity | inhibitor | – | 0.5 µM | remaining activity | 104% |
| CNCc1ccccc1-c1csc([C@H](C)Nc2nc(C)nc3cc(OC)c(OC)cc23)c1 | cell-free assay | – | competition with immobilised ligand | 1 µM | remaining binding | 91% |
| Cc1ccc(C(=O)Nc2ccc(CN3CCN(C)CC3)c(C(F)(F)F)c2)cc1C#Cc1cnc2cccnn12 | enzyme activity | inhibitor | – | 23.5 nM | remaining activity | 88% |
| O=C1Nc2ccc(Cl)cc2C1=Cc1cc(Cl)c(O)c(Cl)c1 | enzyme activity | – | – | 0.5 µM | remaining activity | 66.6% |
| CC(C)(C)c1nc2c(s1)c1nc(N)ncc1c1ccc(NS(=O)(=O)c3c(F)cccc3F)c(F)c12 | enzyme activity | inhibitor | radiometric | 1 µM | remaining activity | 84% |
| O=C(Nc1cnn(-c2csc(C(=O)NC3COC3)c2)c1)Nc1c(F)cccc1Cl | enzyme activity | inhibitor | – | 5 µM | remaining activity | 88.6% |
| CC(C)(O)c1cncc(-c2nc3ccc(F)cc3n2C2CC2)c1 | cell-free assay | – | competition with immobilised ligand | 1 µM | remaining binding | 100% |
| Cc1ccc(NC(=O)c2ccc(CN3CCN(C)CC3)cc2)cc1Nc1nccc(-c2cccnc2)n1 | enzyme activity | inhibitor | – | 0.5 µM | activity vs control | 92.4% |
| CC(C)(O)[C@H]1CC[C@H](Nc2ccc3ncc(-c4cccc(C(F)(F)F)c4)n3n2)CC1 | enzyme activity | inhibitor | – | 1 µM | remaining activity | 78.5% |
| CCS(=O)(=O)c1cc2cc(C[C@@](O)(CC(C)(C)c3ccc(F)cc3C(N)=O)C(F)(F)F)[nH]c2cn1 | cell-free assay | – | competition with immobilised ligand | 1 µM | remaining binding | 97% |
| CC/C(=N\NC(=O)NCc1cccc(O)c1)c1ccc(O)c(C)c1O | enzyme activity | inhibitor | – | 0.1 µM | inhibition | 3.6% |
| Nc1nc(Nc2ccc(S(N)(=O)=O)cc2)nn1C(=O)c1c(F)cccc1F | cell-free assay | – | – | 0.5 µM | remaining signal | 96.9% |
| Cn1c2c(Cl)c(Cl)ccc2c2cc[nH]c(=O)c21 | thermal stability | – | DSF | 10 µM | ΔTm | 1 °C |
| COc1cc2ncnc(Nc3ccc(Oc4ccccc4)cc3C)c2cc1OC | enzyme activity | inhibitor | – | 1 µM | inhibition | 2% |
| CCN(CC)CCNC(=O)c1c(C)[nH]c(/C=C2\C(=O)Nc3ccc(Cl)cc32)c1C | enzyme activity | inhibitor | – | 0.5 µM | remaining activity | 46.7% |
| CCOC(=O)c1cc2cc(-c3cc(C(=O)NCc4ccc(C(=O)O)cc4)nn3C)ccc2[nH]1 | cell-free assay | – | competition with immobilised ligand | 0.1 µM | remaining binding | 100% |
| Cn1c2c(c3ccc(Cl)c(Cl)c31)C(C#N)C1(CCOCC1)NC2=O (stereo not shown) | thermal stability | – | DSF | 10 µM | ΔTm | 0.4 °C |
| O=C(N1CCS(=O)(=O)CC1)N1C[C@H](c2ccc(OC(F)(F)F)cc2)C[C@H](c2nc(C3CC3)no2)C1 | cell-free assay | – | competition with immobilised ligand | 1 µM | remaining binding | 100% |
| CC1(C)NC(=O)c2[nH]c3c(Cl)c(Cl)ccc3c2C1C#N (stereo not shown) | thermal stability | – | DSF | 10 µM | ΔTm | 1.8 °C |
| C[C@@H]1CCN(C(=O)CC#N)C[C@@H]1N(C)c1ncnc2[nH]ccc12 | enzyme activity | inhibitor | – | 0.5 µM | remaining activity | 101% |
| CN([C@@H]1CCc2c(CC(=O)O)c3ccccc3n2C1)S(=O)(=O)c1ccc(F)cc1 | cell-free assay | – | competition with immobilised ligand | 1 µM | remaining binding | 90% |
